For experiment [1], the target named is T1, Adenosine receptor A3 (Homo sapiens) (UniProt P0DMS8).
T1 sequence (whole entry): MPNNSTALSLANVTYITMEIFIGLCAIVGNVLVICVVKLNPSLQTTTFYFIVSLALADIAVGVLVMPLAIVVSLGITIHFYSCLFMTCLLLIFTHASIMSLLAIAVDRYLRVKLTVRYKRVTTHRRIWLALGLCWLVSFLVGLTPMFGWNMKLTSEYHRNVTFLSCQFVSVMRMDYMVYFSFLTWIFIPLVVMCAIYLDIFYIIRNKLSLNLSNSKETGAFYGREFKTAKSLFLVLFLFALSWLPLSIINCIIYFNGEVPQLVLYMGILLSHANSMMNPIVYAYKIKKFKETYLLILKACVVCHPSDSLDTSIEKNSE
Nature of the experiment: Displacement of [3H]PSB11 from human adenosine A3 receptor expressed in HEK 293 cells at 10 uM after 1 hr by scintillation counting. The experiment is classed as cell-based. The note with it: HEK293. For orientation: Loss of bound radioactivity is the signal in a displacement assay; it reports binding, not function.

In experiment [2] the target is T2, Adenosine receptor A2b (Homo sapiens) (UniProt P29275).
T2 sequence (whole entry): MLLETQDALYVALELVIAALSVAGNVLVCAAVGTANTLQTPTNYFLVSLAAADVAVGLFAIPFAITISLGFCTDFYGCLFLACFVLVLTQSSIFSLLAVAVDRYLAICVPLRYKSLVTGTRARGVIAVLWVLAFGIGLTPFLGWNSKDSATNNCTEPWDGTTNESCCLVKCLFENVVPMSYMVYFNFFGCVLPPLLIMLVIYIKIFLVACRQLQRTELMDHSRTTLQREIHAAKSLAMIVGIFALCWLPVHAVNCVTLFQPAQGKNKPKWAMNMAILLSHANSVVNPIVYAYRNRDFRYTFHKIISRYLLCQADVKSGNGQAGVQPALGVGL
Nature of the experiment: Displacement of [3H][…] from human adenosine A2B receptor expressed in CHO cells at 10 uM after 2 hrs by scintillation counting. The experiment is classed as cell-based. The method, boiled down: (§1)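 Stably transfected CHO membranes (15 μg protein) with 1.0 nM [3H]PSB603 final in 50 mM Tris·HCl pH 7.4, 1 U/mL ADA, 0.1% CHAPS, 2 h at 25 °C. Nonspecific binding with 100 μM NECA. GF/C filtration; washes in ice-cold Tris·HCl pH 7.4 plus 0.1% BSA. Ki by nonlinear regression using radioligand Ki of 0.41 nM.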

Experiment [3] has as its target T3, Adenosine receptor A2a (Homo sapiens, UniProt P29274). Briefly: Displacement of [3H]ZM241385 from human adenosine A2A receptor expressed in HEK 293 cells after 2 hrs by scintillation counting. The experiment is classed as cell-based, HEK293.
The target of another experiment is T4, Adenosine receptor A1 (Homo sapiens, UniProt P30542).
T4 sequence (P30542 whole entry): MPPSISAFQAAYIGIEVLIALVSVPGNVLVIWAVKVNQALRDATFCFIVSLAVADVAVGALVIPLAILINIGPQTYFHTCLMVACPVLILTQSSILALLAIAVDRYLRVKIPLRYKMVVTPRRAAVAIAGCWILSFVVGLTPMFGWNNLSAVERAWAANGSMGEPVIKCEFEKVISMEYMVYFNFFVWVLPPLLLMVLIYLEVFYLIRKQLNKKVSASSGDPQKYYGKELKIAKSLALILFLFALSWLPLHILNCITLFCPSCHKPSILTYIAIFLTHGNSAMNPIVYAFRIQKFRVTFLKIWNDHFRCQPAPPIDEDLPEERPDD
Nature of the experiment: Displacement of [3H]DPCPX from human adenosine A1 receptor expressed in CHO cells after 1 hr by scintillation counting. The experiment is classed as cell-based.

For experiment [4], the target named is T3, Adenosine receptor A2a. Nature of the experiment: Displacement of [3H]ZM241385 from human adenosine A2A receptor expressed in HEK 293 cells at 10 uM after 2 hrs by scintillation counting. In kind it is cell-based. The conditions noted are these: HEK293.
For experiment [5], the target named is T5, Adenosine receptor A1 (Homo sapiens) (UniProt P30542).
T5 sequence (whole entry): T4 sequence (P30542 whole entry)
Briefly: Displacement of [3H]DPCPX from human adenosine A1 receptor expressed in CHO cells at 10 uM after 1 hr by scintillation counting. The experiment is classed as cell-based.

The target of the next experiment is T6, Adenosine receptor A3 (Homo sapiens, UniProt P0DMS8).
T6 sequence (P0DMS8 whole entry): T1 sequence (whole entry)
Nature of the experiment: Displacement of [3H]PSB11 from human adenosine A3 receptor expressed in HEK 293 cells after 1 hr by scintillation counting. The experiment is classed as cell-based, HEK293.

For another experiment, the target named is T7, Adenosine receptor A2b (Homo sapiens, UniProt P29275).
T7 sequence (P29275 whole entry): T2 sequence (whole entry)
Nature of the experiment: Displacement of [3H][…] from human adenosine A2B receptor expressed in CHO cells after 2 hrs by scintillation counting. In kind it is cell-based. Put shortly:
as §1

T3 sequence (P29274 whole entry): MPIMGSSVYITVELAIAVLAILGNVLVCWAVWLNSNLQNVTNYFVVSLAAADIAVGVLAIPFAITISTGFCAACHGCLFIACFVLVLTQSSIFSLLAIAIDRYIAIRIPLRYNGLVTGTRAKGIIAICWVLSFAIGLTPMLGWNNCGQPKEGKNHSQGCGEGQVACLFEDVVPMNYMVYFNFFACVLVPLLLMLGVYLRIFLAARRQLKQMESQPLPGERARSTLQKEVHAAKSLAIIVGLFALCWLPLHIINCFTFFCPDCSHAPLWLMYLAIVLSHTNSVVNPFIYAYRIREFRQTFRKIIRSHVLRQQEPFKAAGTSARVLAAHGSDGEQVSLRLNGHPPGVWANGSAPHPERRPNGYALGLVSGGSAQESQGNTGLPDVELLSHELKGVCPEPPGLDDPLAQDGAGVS

For orientation: inhibition means the change of the read-out against control, counted positive when it falls. For orientation: Ki means the dissociation constant of the complex between target and ligand, obtained from inhibition or displacement. Take `COc1nc(N)c(C#N)c(-c2ccc3c(c2)OCO3)c1C#N`: the inhibition in experiment [1] worked out at 21%; in experiment [2], 32%. Besides, the inhibitory constant (Ki) on Adenosine receptor A2a [3] was determined as 31000 nM; at Adenosine receptor A1, 510 nM.
Take `C=CCn1c(=O)[nH]c2nc3cc(NC(C)=O)ccc3nc2c1=O`: the inhibition is -3% in experiment [1], 42% on Adenosine receptor A2a [4] and 14% in experiment [2]. This compound displayed a Ki on Adenosine receptor A1 of 3200 nM.
For the compound `COCc1cc(C)nc2sc(-c3nc(N)nc(N(C)C)n3)c(N)c12`, the inhibition in experiment [1] was 33%; in experiment [5], 35%; in experiment [2] it was -5%. On Adenosine receptor A2a [3], this compound registered a Ki of 1600 nM.
For the compound `N#Cc1cnc(N)nc1-c1ccccc1`, in experiment [1], the inhibition is 13%. Further, the results for the Ki at Adenosine receptor A2a [3] and on Adenosine receptor A1 were 300 nM and 900 nM, respectively.
On to `Nc1nc(-c2ccccc2)nc(-c2ccccc2O)n1`, for which the inhibition constant Ki is 440 nM at Adenosine receptor A3, 220 nM on Adenosine receptor A2b, 43 nM at Adenosine receptor A2a [3] and 7.2 nM at Adenosine receptor A1.
Take `O=C(Cc1ccccc1)Nc1nn2c(-c3ccco3)nnc2s1`: the inhibition in experiment [1] was 3%; in experiment [5] it was 44%; in experiment [2], -8%. The compound also showed an inhibitory constant (Ki) on Adenosine receptor A2a [3] of 5100 nM.

These data come from ChEMBL document CHEMBL2163229, “Identifying novel adenosine receptor ligands by simultaneous proteochemometric modeling of rat and human bioactivity data” (J Med Chem, 2012).
